From ChEMBL document CHEMBL4680221, “Discovery of pyrazole derivatives as cellular active inhibitors of histone lysine specific demethylase 5B (KDM5B/JARID1B)” (Eur J Med Chem, 2020)
Active and inactive are the calls of the source. The calls are words filed in the database; no cut-off is given here.

Columns and labels:
[1] = target: T1, Lysine-specific demethylase 5B (Homo sapiens, UniProt Q9UGL1); assay: Inhibition of recombinant human N-terminal FLAG-tagged KDM5B expressed in Sf9 insect cells at 10 uM using biotin-H3K4me as substrate by ALPHA relative to control
In short: (§1)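 ALPHA demethylase assay. Recombinant KDM5B (4 nM) was preincubated with compound, then biotin-H3K4me3 peptide (64 nM) was added. Buffer: 10 μM α-KG, 100 μM ascorbate, 50 μM (NH4)2Fe(SO4)2, 50 mM HEPES pH 7.5, 0.01% Tween 20, 0.1% BSA. Read-out used streptavidin donor and H3K4me1-2 antibody acceptor beads. Data were normalized to blank control and IC50 fitted.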

[2] = target: T1, Lysine-specific demethylase 5B; assay: Inhibition of recombinant human N-terminal FLAG-tagged KDM5B expressed in Sf9 insect cells using biotin-H3K4me as substrate by ALPHA; in short: as §1
MKN-45 [3] = assay: Antiproliferative activity against human MKN-45 cells assessed as reduction in cell proliferation measured after 4 days by MTS assay; type: functional, cell-based; details: MKN-45, 96 h
In short: (§2)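 MKN45 cells were seeded at 3×10^3 cells per well and treated for 4 or 6 days, as indicated. Proliferation was read by MTS assay and IC50 derived. Three independent experiments, mean ± SD.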

[4] = Cytotoxicity against human GES1 cells assessed as reduction in cell proliferation at 100 uM by MTS assay relative to control; type: cell-based; details: read-out: Activity
In short: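 Normal human gastric epithelial GES-1 cells, seeded at 3×10^3 cells per well and exposed to 100 μM. Antiproliferation rate was read by MTS assay.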

MKN-45 [5] = assay: Antimigratory activity in human MKN-45 cells at 20 uM measured up to 48 hrs by wound healing assay; type: functional, cell-based; details: time hrs <=48
In short: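 MKN45 cells were grown to confluence in 24 h, then scratched with a pipette tip and washed with PBS. Medium was changed to fresh medium with 2% FBS plus compound. The wound was photographed by microscope at 0, 6, 12, 24 and 48 h. Three independent experiments.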

MKN-45 [6] = assay: Antimigratory activity in human MKN-45 cells at 20 uM measured after 24 hrs by transwell assay; type: functional, cell-based
MKN-45 [7] = assay: Antiproliferative activity against human MKN-45 cells assessed as reduction in cell proliferation measured after 6 days by MTS assay; type: functional, cell-based; details: MKN-45, 144 h; in short: as §2
[8] = target: T1, Lysine-specific demethylase 5B; assay: Inhibition of KDM5B in human MKN-45 cells assessed as increase in H3K4me2 accumulation at 20 uM measured after 5 days by Hoechst 33342 staining based immunofluorescence assay; type: cell-based; details: time 5.0 day
In short: (§3)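 MKN45 cells were seeded and left 24 h, then treated for 5 days. Cells were fixed in 4% paraformaldehyde, permeabilised with 0.1% Triton X-100 for 20 min and blocked with 5% BSA for 1 h. H3K4me2 or H3K4me3 primary antibody was applied at 4°C overnight, followed by Alexa Fluor 488 secondary and Hoechst 33342 (5 µg/mL) nuclear stain. Signal was quantified by high content imaging; three independent experiments.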

MKN-45 [9] = assay: Antiproliferative activity against human MKN-45 cells assessed as reduction in cell proliferation measured after 6 days by MTS assay relative to control; type: functional; design: scale not given: the % may be the effect or the level left; details: time 6 day; in short: as §2
MKN-45 [10] = assay: Inhibition of KDM4 in human MKN-45 cells assessed as increase in H3K9me2 accumulation at 20 uM measured after 5 days by Western blot analysis; type: cell-based; details: time 5.0 day
In short: (§4)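 MKN45 cells were treated for 5 days and lysed in RIPA buffer. About 30 µg protein was run on 10% SDS-PAGE and transferred to 0.2 µm nitrocellulose, then blocked with 5% milk in PBS for 2 h. Blots were probed for histone methylation marks with histone 3 as loading control and detected by ECL.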

MKN-45 [11] = assay: Antiproliferative activity against human MKN-45 cells assessed as reduction in cell proliferation measured after 4 days by MTS assay relative to control; type: functional; design: scale not given: the % may be the effect or the level left; details: time 4 day; in short: as §2
[12] = target: T1, Lysine-specific demethylase 5B; assay: Inhibition of KDM5B in human MKN-45 cells assessed as increase in H3K4me1 accumulation at 20 uM measured after 5 days by Western blot analysis; type: cell-based; details: time 5.0 day; in short: as §4
MKN-45 [13] = assay: Inhibition of KDM6 in human MKN-45 cells assessed as increase in H3K27me2 accumulation at 20 uM measured after 5 days by Western blot analysis; type: cell-based; details: time 5.0 day; in short: as §4
[14] = target: T1, Lysine-specific demethylase 5B; assay: Inhibition of KDM5B in human MKN-45 cells assessed as increase in H3K4me3 accumulation at 20 uM measured after 5 days by Hoechst 33342 staining based immunofluorescence assay; type: cell-based; details: time 5.0 day; in short: as §3
[15] = target: T1, Lysine-specific demethylase 5B; assay: Inhibition of KDM5B in human MKN-45 cells assessed as protein stabilization at 0.5 to 30 uM measured after 1 hr by cellular thermal shift assay; type: cell-based; details: dose 0.5-30 µM
In short: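 MKN45 cells (5×10^5) were treated with compound or DMSO for 1 h, washed in PBS and resuspended in PBS with protease inhibitors. Cells were heated at 46 °C for 3 min, then freeze-thawed three times in liquid nitrogen. KDM5B in the supernatant was measured by western blot with GAPDH control. Repeated three times.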

[16] = target: T1, Lysine-specific demethylase 5B; assay: Inhibition of KDM5B in human MKN-45 cells assessed as increase in H3K4me2 accumulation at 20 uM measured after 5 days by Western blot analysis; type: cell-based; details: time 5.0 day; in short: as §4
MKN-45 [17] = assay: Inhibition of KDM4 in human MKN-45 cells assessed as increase in H3K9me3 accumulation at 20 uM measured after 5 days by Western blot analysis; type: cell-based; details: time 5.0 day; in short: as §4
[18] = target: T1, Lysine-specific demethylase 5B; assay: Inhibition of KDM5B in human MKN-45 cells assessed as increase in H3K4me3 accumulation at 20 uM measured after 5 days by Western blot analysis; type: cell-based; details: time 5.0 day; in short: as §4

T1 sequence (Q9UGL1 whole entry): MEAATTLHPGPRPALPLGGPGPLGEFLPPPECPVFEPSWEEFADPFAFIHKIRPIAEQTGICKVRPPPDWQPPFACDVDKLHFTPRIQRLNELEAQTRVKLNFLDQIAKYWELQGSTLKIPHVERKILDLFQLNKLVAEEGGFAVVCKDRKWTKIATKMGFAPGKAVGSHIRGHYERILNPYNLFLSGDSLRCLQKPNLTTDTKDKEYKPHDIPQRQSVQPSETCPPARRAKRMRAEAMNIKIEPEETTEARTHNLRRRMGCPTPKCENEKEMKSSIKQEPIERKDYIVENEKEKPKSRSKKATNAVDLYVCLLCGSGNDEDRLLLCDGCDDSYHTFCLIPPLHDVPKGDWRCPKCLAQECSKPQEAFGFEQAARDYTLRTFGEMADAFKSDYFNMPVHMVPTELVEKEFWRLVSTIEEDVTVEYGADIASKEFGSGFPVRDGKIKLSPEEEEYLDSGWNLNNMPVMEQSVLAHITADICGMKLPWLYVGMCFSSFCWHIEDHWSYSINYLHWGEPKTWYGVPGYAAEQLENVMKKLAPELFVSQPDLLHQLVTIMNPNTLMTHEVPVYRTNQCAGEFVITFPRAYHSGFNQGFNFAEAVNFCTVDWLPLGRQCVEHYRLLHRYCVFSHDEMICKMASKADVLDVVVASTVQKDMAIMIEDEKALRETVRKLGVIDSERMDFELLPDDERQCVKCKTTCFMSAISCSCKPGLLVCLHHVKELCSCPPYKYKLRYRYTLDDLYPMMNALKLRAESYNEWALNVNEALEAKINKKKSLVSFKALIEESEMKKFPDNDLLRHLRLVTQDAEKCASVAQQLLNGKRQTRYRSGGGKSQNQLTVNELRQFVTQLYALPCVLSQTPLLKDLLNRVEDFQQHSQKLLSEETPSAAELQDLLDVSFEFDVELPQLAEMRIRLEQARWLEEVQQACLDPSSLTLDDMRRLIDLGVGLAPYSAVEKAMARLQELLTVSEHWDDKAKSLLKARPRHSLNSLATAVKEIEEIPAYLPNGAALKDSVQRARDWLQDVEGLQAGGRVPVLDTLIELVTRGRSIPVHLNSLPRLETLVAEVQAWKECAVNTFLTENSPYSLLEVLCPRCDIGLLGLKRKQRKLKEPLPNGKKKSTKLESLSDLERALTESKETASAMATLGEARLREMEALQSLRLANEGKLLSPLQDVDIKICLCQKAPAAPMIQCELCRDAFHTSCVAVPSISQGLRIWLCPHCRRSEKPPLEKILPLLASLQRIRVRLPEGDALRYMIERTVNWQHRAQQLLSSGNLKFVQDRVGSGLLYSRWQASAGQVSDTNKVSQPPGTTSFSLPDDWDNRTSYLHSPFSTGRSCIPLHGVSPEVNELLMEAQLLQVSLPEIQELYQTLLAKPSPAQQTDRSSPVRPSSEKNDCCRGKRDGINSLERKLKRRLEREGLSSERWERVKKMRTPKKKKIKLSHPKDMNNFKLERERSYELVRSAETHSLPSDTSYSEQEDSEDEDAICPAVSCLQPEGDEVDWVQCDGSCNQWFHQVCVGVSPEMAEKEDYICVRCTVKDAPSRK

Row | SMILES | inhibition [1] | IC50 [2] | further results
1 | Cc1cccc(-n2cc(C(=O)NCCN3CCOCC3)c(-c3ccccc3)n2)c1 | 20.9% | > 10000 nM | 
2 | CC(C)c1c(-c2ccccc2)[nH]c2c(C#N)cnn2c1=O |  | 10.5 nM | IC50 (MKN-45 [3]): 30300 nM; inhibition at 100 µM [4]: < 10%; Activity (MKN-45 [5]): Active; Activity (MKN-45 [6]): Active; IC50 (MKN-45 [7]): 23800 nM
3 | O=C(NCCN1CCOCC1)c1cn(-c2ccccc2)nc1-c1ccccc1 | 76.4% | 310 nM | 
4 | CC(C)c1ccc(-c2nn(-c3ccccc3)cc2C(=O)NCCN2CCOCC2)cc1 | -5.81% | > 10000 nM | 
5 | COC(=O)CCNC(=O)c1cn(-c2ccc(C)cc2)nc1-c1ccccc1 | 82.1% | 251 nM | 
6 | COc1ccc(-n2nc(-c3ccccc3)nc2C(=O)NCC(C)(C)N2CCOCC2)cc1 | 28% | > 10000 nM | inhibition [8]: inactive; Activity (MKN-45 [9]): 13.24%; inhibition (MKN-45 [10]): inactive; Activity (MKN-45 [11]): 10.32%; inhibition [12]: inactive; inhibition (MKN-45 [13]): inactive; Activity (MKN-45 [5]): inactive; inhibition [14]: inactive; inhibition [15]: inactive; inhibition [16]: inactive; Activity (MKN-45 [6]): inactive; inhibition (MKN-45 [17]): inactive; inhibition [18]: inactive
7 | Cc1ccccc1-n1cc(C(=O)NCCN2CCOCC2)c(-c2ccccc2)n1 | -7.78% | > 10000 nM | 
8 | COc1ccc(-n2cc(C(=O)N3CCN(CCN4CCCC4)CC3)c(-c3ccccc3)n2)cc1 | 17.2% | > 10000 nM | 
9 | Cc1ccc(-n2nc(-c3ccccc3)nc2C(=O)NCC(C)(C)N2CCOCC2)cc1 | 28.9% | > 10000 nM | 
10 | COc1ccc(-n2cc(C(=O)NCCN3CCOCC3)c(-c3ccccc3)n2)cc1 | 93% | 108 nM | 
11 | Cc1ccc(NC(=O)c2cn(-c3ccc(C)cc3)nc2-c2ccccc2)cc1 | 79.5% | 323 nM | 
12 | C#CCNC(=O)c1cn(-c2ccccc2)nc1-c1ccccc1 | 84.6% | 348 nM | 
13 | Cc1cncc(C(=O)NCCN2CCOCC2)c1 | 33.6% | > 10000 nM | 
14 | O=C(NCCN1CCOCC1)c1cn(-c2ccccc2)nc1-c1ccncc1 | 81.3% | 237 nM | 
15 | CCc1ccc(-c2nn(-c3ccccc3)cc2C(=O)NCCN2CCOCC2)cc1 | 45.3% | 1350 nM | 
16 | CC(C)N(CCNC(=O)c1cn(-c2ccccc2)nc1-c1ccccc1)C(C)C | 67% | 2240 nM | 
17 | Cc1ccc(-n2cc(C(=O)NCCN3CCOCC3)c(-c3ccccc3)n2)cc1 | 66.8% | 851 nM | 
18 | Cc1n[nH]cc1C(=O)NCCN1CCOCC1 | 21.5% | > 10000 nM | 
19 | COc1ccccc1-n1cc(C(=O)NCC(C)(C)N2CCOCC2)c(-c2ccccc2)n1 | 92.3% | 93.2 nM | 

The next lines start with results.

Row | inhibition [1] | IC50 [2] | SMILES | further results
20 | 86.6% | 232 nM | O=C(c1cn(-c2ccccc2)nc1-c1ccccc1)N1CCN(CCN2CCCC2)CC1 | 
21 | 14.8% | > 10000 nM | CC(C)c1ccc(-n2cc(C(=O)NCCN3CCOCC3)c(-c3ccccc3)n2)cc1 | 
22 | 42.5% | > 10000 nM | O=C(NCCN1CCOCC1)c1cncc(-c2ccccc2)c1 | 
23 | 76.5% | 851 nM | Cc1ccc(-c2nn(-c3ccc(C)cc3)cc2C(=O)N2CCN(CCN3CCCC3)CC2)cc1 | 
24 | 62% | 541 nM | CC(C)(CNC(=O)c1cn(-c2ccc(Cl)cc2)nc1-c1ccccc1)N1CCOCC1 | 
25 | 75.4% | 335 nM | O=C(NCCN1CCOCC1)c1cn(-c2ccccc2)nc1-c1cccs1 | 
26 | -1.95% | > 10000 nM | O=C(NCC1(N2CCOCC2)CCCCC1)c1cn(-c2ccccc2)nc1-c1ccccc1 | 
27 | 82.3% | 238 nM | COc1ccc(-c2nn(-c3ccccc3)cc2C(=O)NCCN2CCOCC2)cc1 | 
28 | 72% | 572 nM | O=C(NCCN1CCOCC1)c1cn(-c2ccccc2)nc1-c1ccc(Cl)cc1 | 
29 | 75.7% | 5390 nM | O=C(NCCN1CCOCC1)c1c[nH]nc1-c1ccccc1 | 
30 | 8.69% | > 10000 nM | O=C(NCCN1CCOCC1)c1cn(-c2ccc(Cl)cc2)nc1-c1ccccc1 | 
31 | 94.2% | 73 nM | Cc1ccc(-n2cc(C(=O)N3CCN(CCN4CCCC4)CC3)c(-c3ccccc3)n2)cc1 | 
32 | 9.25% | > 10000 nM | Cc1ccccc1-c1nn(-c2ccccc2)cc1C(=O)NCCN1CCOCC1 | 
33 | 20% | > 10000 nM | CCc1ccc(-n2cc(C(=O)NCCN3CCOCC3)c(-c3ccccc3)n2)cc1 | 
34 | 92.3% | 200 nM | CC(C)(CNC(=O)c1cn(-c2ccccc2)nc1-c1ccccc1)N1CCN(c2ccccc2)CC1 | 
35 | 82.4% | 191 nM | Cc1ccc(-n2cc(C(=O)NCC(C)(C)N3CCOCC3)c(-c3ccccc3)n2)cc1 | 
